pEC50, pIC50: −log10 of the molar value.
How the values were obtained:
Genome polyprotein = Genome polyprotein (Hepatitis C virus genotype 1b (isolate Con1) (HCV), UniProt Q9WMX2); experiment: Inhibition of […] con1 NS5B polymerase assessed as [3H]UTP incorporation into acid insoluble RNA product
Hepatitis C virus [1] = experiment: Antiviral activity against HCV1b infected in human 2209-23 cells assessed as inhibition of virus RNA replication by Renilla luciferase reporter gene assay in presence of 5% fetal bovine serum; assay type: functional, organism-based, Hepacivirus hominis; settings: genotype 1b
Summary of the method: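 Cell-based HCV subgenomic replicon (genotype 1b) assay run in medium containing 5% fetal bovine serum.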

Hepatitis C virus [2] = experiment: Antiviral activity against HCV1b infected in human 2209-23 cells assessed as inhibition of virus RNA replication by Renilla luciferase reporter gene assay in presence of 40% human serum; assay type: functional, organism-based, Hepacivirus hominis; settings: genotype 1b
Summary of the method: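 Serum-shift version of the HCV subgenomic replicon (GT-1b) cell assay, with 40% human serum added to assess the effect of protein binding.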

Hepatitis C virus [3] = experiment: Selectivity ratio, EC50 for HCV1b in presence of 40% human serum to EC50 for HCV1b in presence of 5% fetal bovine serum; assay type: functional, Hepacivirus hominis, genotype 1b
[4] = Metabolic stability in rat liver microsomes; assay type: ADME, Microsome; settings: read-out: Stability
[5] = Metabolic stability in cynomolgus monkey liver microsomes; assay type: ADME, Macaca fascicularis, Microsome; settings: read-out: Stability
[6] = AUC in rat at 2 mg/kg, iv and 5 mg/kg, po; assay type: ADME, organism-based; settings: plasma
Summary of the method: (§1)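 Single-dose PK in rats or cynomolgus monkeys; intravenous dose 2 mg/Kg, oral dose 5 mg/Kg; parameters reported as means.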

[7] = AUC in cynomolgus monkey at 2 mg/kg, iv and 5 mg/kg, po; assay type: ADME, organism-based, Macaca fascicularis; settings: plasma; summary of the method: as §1
[8] = Half life in rat at 2 mg/kg, iv and 5 mg/kg, po; assay type: ADME, organism-based; settings: in vivo; summary of the method: as §1
[9] = Half life in cynomolgus monkey at 2 mg/kg, iv and 5 mg/kg, po; assay type: ADME, organism-based, Macaca fascicularis; settings: in vivo; summary of the method: as §1
[10] = Clearance in rat at 2 mg/kg, iv and 5 mg/kg, po; assay type: ADME, organism-based; settings: in vivo; summary of the method: as §1
[11] = Clearance in cynomolgus monkey at 2 mg/kg, iv and 5 mg/kg, po; assay type: ADME, organism-based, Macaca fascicularis; settings: in vivo; summary of the method: as §1
[12] = Oral bioavailability in rat at 5 mg/kg; assay type: ADME, organism-based; settings: in vivo; summary of the method: as §1
[13] = Oral bioavailability in cynomolgus monkey at 5 mg/kg; assay type: ADME, organism-based, Macaca fascicularis; settings: in vivo; summary of the method: as §1
Hepatitis C virus [14] = experiment: Ratio of EC50 for HCV GT-1a replicon over EC50 for HCV GT-1b replicon
Caco-2 = experiment: Efflux ratio of permeability from basolateral to apical over apical to basolateral side in human Caco-2 cells after 21 days; settings: caco-2, 504 h
Hepatitis C virus [15] = experiment: Antiviral activity against HCV1b infected in human 2209-23 cells assessed as inhibition of virus RNA replication by Renilla luciferase reporter gene assay; assay type: functional, organism-based, Hepacivirus hominis; settings: genotype 1b

Chain of Genome polyprotein (Q9WMX2 2420-3010 limits assumed): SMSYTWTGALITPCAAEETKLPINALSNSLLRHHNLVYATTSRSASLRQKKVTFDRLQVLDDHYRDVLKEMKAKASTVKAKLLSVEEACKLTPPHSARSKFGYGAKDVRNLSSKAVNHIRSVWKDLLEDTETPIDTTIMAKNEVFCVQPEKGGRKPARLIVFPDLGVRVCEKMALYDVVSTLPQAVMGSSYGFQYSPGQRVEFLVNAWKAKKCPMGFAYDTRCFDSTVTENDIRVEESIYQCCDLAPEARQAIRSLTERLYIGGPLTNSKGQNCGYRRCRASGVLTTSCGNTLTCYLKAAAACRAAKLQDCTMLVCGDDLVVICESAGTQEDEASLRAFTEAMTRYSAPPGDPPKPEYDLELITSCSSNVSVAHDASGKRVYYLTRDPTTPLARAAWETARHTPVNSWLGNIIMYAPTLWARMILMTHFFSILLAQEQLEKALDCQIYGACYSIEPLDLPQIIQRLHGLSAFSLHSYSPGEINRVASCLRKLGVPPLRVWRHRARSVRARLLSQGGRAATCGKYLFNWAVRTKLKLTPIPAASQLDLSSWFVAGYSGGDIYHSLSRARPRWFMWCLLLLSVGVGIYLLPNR

| SMILES | pIC50 (Genome polyprotein) | pEC50 (Hepatitis C virus [1]) | pEC50 (Hepatitis C virus [2]) | Ratio IC50 (Hepatitis C virus [3]) | Ratio EC50 (Hepatitis C virus [14]) | also measured |
| --- | --- | --- | --- | --- | --- | --- |
| CC(C)(C)[C@H]1C(O)=C(C2=NS(=O)(=O)c3c(CNS(N)(=O)=O)cccc32)C(=O)N1Cc1ccc(F)cc1 | 8.52 | 6.98 | 5.89 | 12.4 |  |  |
| CC(C)(C)[C@H]1C(O)=C(C2=NS(=O)(=O)c3c(CN4CCCCS4(=O)=O)cccc32)C(=O)N1Cc1ccc(F)cc1 | 7.92 | 6.69 | 5.33 | 23.1 |  |  |
| Cc1cc(CN2C(=O)C(C3=NS(=O)(=O)c4c(CNS(C)(=O)=O)cccc43)=C(O)[C@@H]2C(C)(C)C)ccc1F | 8.40 | 7.09 | 5.59 | 31.3 | 2 | microsomal CLint [4]: 431 µL/min/mg; microsomal CLint [5]: 23 µL/min/mg; AUC [6]: 2750 ng·h/mL; AUC [7]: 1230 ng·h/mL; half-life [8]: 4.18 h; half-life [9]: 1.75 h; clearance [10]: 8.4 mL/min/kg; clearance [11]: 10 mL/min/kg; bioavailability [12]: 17%; bioavailability [13]: 11%; Ratio (Caco-2): 31 |
| CN(Cc1cccc2c1S(=O)(=O)N=C2C1=C(O)[C@H](C(C)(C)C)N(Cc2ccc(F)c(Cl)c2)C1=O)S(C)(=O)=O | 8.00 | 6.97 | 5.52 | 28.1 |  |  |
| CC(C)(C)[C@H]1C(O)=C(C2=NS(=O)(=O)c3c(CCS(C)(=O)=O)cccc32)C(=O)N1Cc1ccc(F)cc1 | 8.40 | 6.55 | 5.32 | 17 |  |  |
| Cc1cc(CN2C(=O)C(C3=NS(=O)(=O)c4c(CN(C)S(C)(=O)=O)cccc43)=C(O)[C@@H]2C(C)(C)C)ccc1F | 8.30 | 6.89 | 5.97 | 8.27 | 2 | microsomal CLint [4]: 939 µL/min/mg; AUC [6]: 582 ng·h/mL; half-life [8]: 3.37 h; clearance [10]: 34.4 mL/min/kg; bioavailability [12]: 24%; Ratio (Caco-2): 4.3 |
| CC(C)(C)[C@H]1C(O)=C(C2=NS(=O)(=O)c3c(OCS(C)(=O)=O)cccc32)C(=O)N1Cc1ccc(F)cc1 | 8.05 | 6.63 | 5.33 | 19.8 |  |  |
| Cc1cc(CN2C(=O)C(C3=NS(=O)(=O)c4c(CNS(N)(=O)=O)cccc43)=C(O)[C@@H]2C(C)(C)C)ccc1F | 8.52 | 7.12 | 5.93 | 15.3 | 2 | microsomal CLint [4]: 239 µL/min/mg; AUC [6]: 102 ng·h/mL; half-life [8]: 4.7 h; clearance [10]: 48 mL/min/kg; bioavailability [12]: 8.2%; Ratio (Caco-2): 6.7 |
| CC(C)(C)[C@H]1C(O)=C(C2=NS(=O)(=O)c3c(CNS(C)(=O)=O)cccc32)C(=O)N1Cc1ccc(F)cc1 |  | 7.00 | 5.43 | 37.3 | 2 |  |
| CC(C)(C)[C@H]1C(O)=C(C2=NS(=O)(=O)c3cc(CNS(C)(=O)=O)ccc32)C(=O)N1Cc1ccc(F)cc1 | 7.37 |  |  |  |  | pEC50 (Hepatitis C virus [15]): 5.42 |
| CC(C)(C)[C@H]1C(O)=C(C2=NS(=O)(=O)c3c(NS(C)(=O)=O)cccc32)C(=O)N1Cc1ccc(F)cc1 | 8.30 |  |  |  |  | pEC50 (Hepatitis C virus [15]): 5.31 |
| CN(Cc1cccc2c1S(=O)(=O)N=C2C1=C(O)[C@H](C(C)(C)C)N(Cc2ccc(F)cc2)C1=O)S(N)(=O)=O | 9.00 | 6.57 | 5.90 | 5.9 |  |  |
| CC(C)(C)[C@H]1C(O)=C(C2=NS(=O)(=O)c3c(OCS(N)(=O)=O)cccc32)C(=O)N1Cc1ccc(F)cc1 | 8.22 | 6.64 | 5.54 | 12.7 |  |  |

— ChEMBL document CHEMBL1155198, “Non-nucleoside inhibitors of HCV polymerase NS5B. Part 4: structure-based design, synthesis, and biological evaluation of benzo[d]isothiazole-1,1-dioxides” (Bioorg Med Chem Lett, 2009)
